The values that follow come from ChEMBL document CHEMBL2169869, “Assay and inhibition of diacylglycerol lipase activity” (Bioorg Med Chem Lett, 2012).

Assay [1] has as its target T1, Fatty-acid amide hydrolase 1 (Rattus norvegicus, UniProt P97612).
T1 sequence (P97612 whole entry): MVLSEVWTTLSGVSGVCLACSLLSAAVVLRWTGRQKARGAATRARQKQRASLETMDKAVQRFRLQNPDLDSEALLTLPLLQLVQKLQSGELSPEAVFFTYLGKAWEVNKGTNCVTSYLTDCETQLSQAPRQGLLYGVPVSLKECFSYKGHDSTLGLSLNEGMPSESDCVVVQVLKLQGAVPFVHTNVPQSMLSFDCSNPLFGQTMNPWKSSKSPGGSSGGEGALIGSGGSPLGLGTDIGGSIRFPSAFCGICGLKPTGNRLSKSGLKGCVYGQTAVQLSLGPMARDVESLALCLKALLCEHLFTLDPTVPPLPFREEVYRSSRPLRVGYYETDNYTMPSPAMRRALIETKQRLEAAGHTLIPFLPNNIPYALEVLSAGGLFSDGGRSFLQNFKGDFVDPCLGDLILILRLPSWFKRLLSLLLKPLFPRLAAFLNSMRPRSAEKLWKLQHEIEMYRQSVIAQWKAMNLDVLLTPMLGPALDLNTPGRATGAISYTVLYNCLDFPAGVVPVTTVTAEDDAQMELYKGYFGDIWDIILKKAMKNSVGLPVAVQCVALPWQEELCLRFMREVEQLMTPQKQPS
The assay can be described thus: Inhibition of rat histidine tagged FAAH expressed in Escherichia coli by coumarin ester substrate fluorescence assay.

Assay [2] concerns the target T2, Diacylglycerol lipase-alpha (Homo sapiens) (UniProt Q9Y4D2).
T2 sequence (whole entry): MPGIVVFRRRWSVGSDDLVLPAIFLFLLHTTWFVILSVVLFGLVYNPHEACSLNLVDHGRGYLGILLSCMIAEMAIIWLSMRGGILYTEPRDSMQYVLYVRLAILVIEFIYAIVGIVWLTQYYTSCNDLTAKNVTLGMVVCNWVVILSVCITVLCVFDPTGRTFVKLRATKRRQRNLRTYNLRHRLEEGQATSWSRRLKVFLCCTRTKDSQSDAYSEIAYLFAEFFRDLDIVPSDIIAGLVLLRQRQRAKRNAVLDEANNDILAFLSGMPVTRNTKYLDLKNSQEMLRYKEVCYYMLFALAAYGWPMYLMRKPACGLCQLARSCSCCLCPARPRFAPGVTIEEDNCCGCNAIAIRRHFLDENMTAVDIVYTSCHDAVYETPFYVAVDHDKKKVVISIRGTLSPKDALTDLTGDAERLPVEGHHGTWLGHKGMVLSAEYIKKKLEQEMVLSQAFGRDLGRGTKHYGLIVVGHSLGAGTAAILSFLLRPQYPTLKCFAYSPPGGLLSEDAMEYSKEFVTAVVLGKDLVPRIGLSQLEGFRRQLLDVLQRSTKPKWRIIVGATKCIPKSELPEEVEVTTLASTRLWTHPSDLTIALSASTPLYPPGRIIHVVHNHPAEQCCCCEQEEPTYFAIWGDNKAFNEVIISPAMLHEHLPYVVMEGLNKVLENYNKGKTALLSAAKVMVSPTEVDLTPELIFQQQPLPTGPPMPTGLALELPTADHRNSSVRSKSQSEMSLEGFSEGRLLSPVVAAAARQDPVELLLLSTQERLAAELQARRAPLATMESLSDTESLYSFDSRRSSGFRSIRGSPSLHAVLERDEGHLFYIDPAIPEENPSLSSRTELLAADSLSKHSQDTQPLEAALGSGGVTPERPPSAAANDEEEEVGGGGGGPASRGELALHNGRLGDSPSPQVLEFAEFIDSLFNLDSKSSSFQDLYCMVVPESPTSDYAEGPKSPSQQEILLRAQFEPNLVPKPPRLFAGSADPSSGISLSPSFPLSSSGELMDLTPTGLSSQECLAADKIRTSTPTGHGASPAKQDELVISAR
Description: Inhibition of human DAGLalpha expressed in HEK293T cell membrane using [14C]SAG substrate at 10 uM in presence of 0.015% Triton X-100 by scintillation counting based radio-TLC assay. Particulars: HEK-293T. The assay is classed as cell membranes. The procedure, abridged: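 Sonicated HEK293T protein (100 μg) in 50 mM Tris pH 7.4 with 10 mM CaCl2. Inhibitor in DMSO (10% DMSO standard) preincubated 15 min at 37 °C. [14C]SAG was added to 20 μM final for 20 min at 37 °C, with Triton X-100 where the line states it. Quenched with 2:1 CHCl3/MeOH. Silica TLC in CHCl3/MeOH/NH4OH 86:14:0.75, then 12 h phosphorimaging. Activity = (2-AG+AA)/(2-AG+AA+SAG). Background-subtracted; n=1–2.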

Assay [3] deals with T2, Diacylglycerol lipase-alpha (Homo sapiens). The assay can be described thus: Inhibition of human DAGLalpha expressed in HEK293T cell membrane using [14C]SAG substrate at 10 uM using JZL184 pretreated protein in detergent free solution by […]. It is filed as cell-based. Particulars: HEK-293T.
Assay [4] can be described thus: Inhibition of porcine pancreatic lipase type 2 by FRET assay. Further details: species or system Sus scrofa. The procedure, abridged:
(§1)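 Purified enzymes: bacterial lipoprotein lipase (0.46 μg) or porcine pancreatic lipase type II (1.0 μg, suspended in 1:9 DMSO/water). Run in 50 mM Tris pH 7.4 with 10 mM CaCl2. Substrate was the pyrene-dinitrophenyl ether lipid FRET reporter at 25 μM, with compounds screened at 10 μM. Fluorescence was read at ex 320/em 400 nm, and percent inhibition was taken at 1.5 h; n = 1 or 2.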

A short description of assay [5]: Inhibition of bacterial lipoprotein lipase by FRET assay. Further details: species or system Bacteria. The procedure, abridged: as §1

Take `O=C(Oc1ccc([N+](=O)[O-])cc1)N1CCC(C(O)(c2ccc3c(c2)OCO3)c2ccc3c(c2)OCO3)CC1`: the midpoint of inhibition in assay [1], the IC50, lay at 974 nM. Besides, the inhibition (commonly how much of the control response was suppressed) amounted to 37% in assay [2] and 44% in assay [3].

Turning to `CCCCCCCCCCC[C@@H](C[C@@H]1OC(=O)[C@H]1CCCCCC)OC(=O)[C@H](CC(C)C)NC=O` [ORLISTAT], the 50% inhibitory concentration (IC50) – broadly, the concentration that gives 50% inhibition – in assay [4] is under 1 nM; in assay [5], 100 nM.
